According to ChEMBL document CHEMBL4152257, “Discovery of novel β-carboline/acylhydrazone hybrids as potent antitumor agents and overcome drug resistance” (Eur J Med Chem, 2018):

How the values were obtained:
MDA-MB-231 = experiment: Antiproliferative activity against human MDA-MB-231 cells at 1 uM after 48 to 72 hrs by MTT assay relative to control; type: functional
Method in brief: (§1)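 Single-concentration screen in the MTT proliferation assay: log-phase cells seeded and allowed to adhere, exposed to compound at 1 µM for 48 h or 72 h, MTT added for 2-3 h, formazan dissolved in DMSO; percent inhibition versus control.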

MCF7 [1] = experiment: Antiproliferative activity against human MCF7 cells at 1 uM after 48 to 72 hrs by MTT assay relative to control; type: functional; method in brief: as §1
Raji [2] = experiment: Antiproliferative activity against human Raji cells at 1 uM after 48 to 72 hrs by MTT assay relative to control; type: functional; method in brief: as §1
NCI-H460 [3] = experiment: Antiproliferative activity against human H460 cells at 1 uM after 48 to 72 hrs by MTT assay relative to control; type: functional; method in brief: as §1
NCI-H460 [4] = experiment: Antiproliferative activity against human H460 cells after 48 to 72 hrs by MTT assay; type: functional, cell-based
Method in brief: (§2)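 Cells in log phase seeded and allowed to adhere, then exposed to graded compound concentrations for 48 h or 72 h; MTT added for a further 2-3 h, formazan dissolved in DMSO. IC50 taken from dose-response curves; mean ± SD of at least three independent experiments.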

MCF7 [5] = experiment: Antiproliferative activity against human MCF7 cells after 48 to 72 hrs by MTT assay; type: functional, cell-based; method in brief: as §2
Raji [6] = experiment: Antiproliferative activity against human Raji cells after 48 to 72 hrs by MTT assay; type: functional, cell-based; method in brief: as §2
A549/TR = experiment: Antiproliferative activity against human A549/TR cells after 48 to 72 hrs by MTT assay; type: functional, cell-based; method in brief: as §2
A549 = experiment: Antiproliferative activity against human A549 cells after 48 to 72 hrs by MTT assay; type: functional, cell-based; method in brief: as §2
A2780S = experiment: Antiproliferative activity against human A2780S cells after 48 to 72 hrs by MTT assay; type: functional, cell-based; method in brief: as §2
NCI-H460 [7] = experiment: Antitumor activity against human H460 cells xenografted in athymic nude Balb/C mouse assessed as tumor growth inhibition at 30 mg/kg, ip administered once per week measured every two days relative to control; type: functional; details: 48 h, read-out: TGI
Method in brief: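 Nude mice (5-6 weeks old, female) implanted sc in right flank with 5 × 10^6 H460 cells in HBSS; at 100 mm3 tumours, randomised 6 per group to vehicle, oral 100 mg/kg three times weekly, or ip 30 mg/kg once weekly. Tumour volume by caliper every 2 days as (π/6) × length × width²; body weight recorded; inhibition from tumour weights versus control.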

A2780/Taxol = experiment: Antiproliferative activity against human A2780T cells after 48 to 72 hrs by MTT assay; type: functional, cell-based; method in brief: as §2
Mus musculus = experiment: Toxicity in athymic nude Balb/C mouse xenografted with human H460 cells assessed as body weight loss at 30 mg/kg, ip administered once per week measured every 2 days; type: organism-based; details: in vivo, 48 h
Method in brief: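 Nude mice, 5-to-6-week-old females, given 5 × 10^6 H460 cells sc in right flank in HBSS; at 100 mm3 tumour volume randomized, 6 per group. Vehicle; oral 100 mg/kg three times weekly; or ip 30 mg/kg once weekly. Toxicity signs and mortality observed daily; body weight measured every 2 days.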

[8] = Resistance index, ratio of IC50 for human A2780T cells to IC50 for human A2780S cells; type: functional
[9] = Resistance index, ratio of IC50 for human A549/TR cells to IC50 for human A549 cells; type: functional

Row | SMILES | inhibition at 1 µM (MDA-MB-231) [%] | inhibition at 1 µM (MCF7 [1]) [%] | inhibition at 1 µM (Raji [2]) [%] | inhibition at 1 µM (NCI-H460 [3]) [%] | IC50 (NCI-H460 [4]) [µM] | IC50 (MCF7 [5]) [µM] | IC50 (Raji [6]) [µM] | IC50 (A549/TR) [µM] | IC50 (A549) [µM] | IC50 (A2780S) [µM] | inhibition in vivo at 30 mg/kg (NCI-H460 [7]) [%] | IC50 (A2780/Taxol) [µM] | Activity (Mus musculus) [%] | Ratio IC50 [8] | Ratio IC50 [9]
1 | O=C(N/N=C/c1cccc(OCc2cccc(Cl)c2)c1)c1cc2c(cn1)[nH]c1ccccc12 | 15.6 | 22.4 | 48.2 | 31.9 | – | – | – | – | – | – | – | – | – | – | –
2 | O=C(N/N=C/c1c[nH]c2ccccc12)c1cc2c(cn1)[nH]c1ccccc12 | 7.1 | 6.31 | 8.66 | 16.2 | – | – | – | – | – | – | – | – | – | – | –
3 | O=Cc1ccc(OCc2nnc(-c3cc4c(cn3)[nH]c3ccccc34)o2)cc1 | 2.98 | -2.52 | 9.17 | 6.63 | – | – | – | – | – | – | – | – | – | – | –
4 | Cc1ccccc1COc1cccc(/C=N/NC(=O)c2cc3c(cn2)[nH]c2ccccc23)c1 | 24.8 | 18.2 | 36 | 29.4 | – | – | – | – | – | – | – | – | – | – | –
5 | O=C(N/N=C/c1cccc(OCc2cccc(F)c2)c1)c1cc2c(cn1)[nH]c1ccccc12 | 16.5 | 17.1 | 40.4 | 21.7 | – | – | – | – | – | – | – | – | – | – | –
6 | O=C(N/N=C/c1cccc(OCc2ccccc2)c1)c1cc2c(cn1)[nH]c1ccccc12 | 25.6 | 23.1 | 50.2 | 29.7 | 6.52 | 3.56 | 2.62 | – | – | – | – | – | – | – | –
7 | O=C(N/N=C/c1cccc(OCc2ccc(C(F)(F)F)cc2)c1)c1cc2c(cn1)[nH]c1ccccc12 | 24.4 | 38.4 | 51.2 | 23.4 | 7.49 | 6.6 | 2.04 | – | – | – | – | – | – | – | –
8 | CC(=O)O[C@H]1C(=O)[C@@]2(C)[C@H]([C@H](OC(=O)c3ccccc3)[C@]3(O)C[C@H](OC(=O)[C@H](O)[C@@H](NC(=O)c4ccccc4)c4ccccc4)C(C)=C1C3(C)C)[C@]1(OC(C)=O)CO[C@@H]1C[C@@H]2O [PACLITAXEL] | – | – | – | – | – | – | – | 0.759 | 0.0232 | 0.0189 | 65.2 | 73 | < 5 | 3852.53 | 32.76
9 | COc1ccc(COc2cccc(/C=N/NC(=O)c3cc4c(cn3)[nH]c3ccccc34)c2)cc1 | 23.6 | 37 | 52 | 38.6 | 2.84 | 9.37 | 2.34 | – | – | – | – | – | – | – | –
10 | O=Cc1cccc(OCc2nnc(-c3cc4c(cn3)[nH]c3ccccc34)o2)c1 | 9.83 | 26.8 | 17.7 | 13.9 | – | – | – | – | – | – | – | – | – | – | –
11 | COc1cc2c(c(OC)c1OC)-c1ccc(OC)c(=O)cc1[C@@H](NC(C)=O)CC2 [COLCHICINE] | – | – | – | – | – | – | – | 0.167 | – | 0.0219 | – | 35.6 | – | 1630.02 | 60.41
12 | O=C(N/N=C/c1cccc(O)c1)c1cc2c(cn1)[nH]c1ccccc12 | 8.13 | -13.8 | 9.69 | 5.08 | – | – | – | – | – | – | – | – | – | – | –
13 | C/C(=N\NC(=O)c1cccc(S(=O)(=O)N2CCOCC2)c1)c1cc(Cl)ccc1O | 41.3 | 59.3 | 51.7 | 43.2 | 0.47 | 0.62 | 0.98 | – | – | – | – | – | – | – | –
14 | c1ccc(OCc2nnc(-c3cc4c(cn3)[nH]c3ccccc34)o2)cc1 | 7.42 | -5.47 | 1.69 | 4.84 | – | – | – | – | – | – | – | – | – | – | –
15 | O=C(N/N=C/c1ccc2ccccc2c1)c1cc2c(cn1)[nH]c1ccccc12 | 21.8 | 35.7 | 51.8 | 40.7 | 5.71 | 14.9 | 2.04 | – | – | – | – | – | – | – | –
16 | N#Cc1ccccc1COc1cccc(/C=N/NC(=O)c2cc3c(cn2)[nH]c2ccccc23)c1 | 20.7 | 15.1 | 37.4 | 15.5 | – | – | – | – | – | – | – | – | – | – | –
